Screens from PubChem.
Only some compounds are listed: those with a hit (about 3.5% of all), similar ones and a draw of the others.
MrgX1 ag – human MrgX1 receptor agonism, primary screen | B-score at 10 µM | actives 0.44% (n = 310,000) | MrgX1-HEK293 cells, Fluo-4 calcium fluorescence, agonist mode; stronger effect = higher value | Q96LB2;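 active = calcium response B-score plate-corrected fluorescence ratio at least 3 library SD, with starting fluorescence B-score inside 5 SD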
Target sequence (Q96LB2 whole entry, looked up): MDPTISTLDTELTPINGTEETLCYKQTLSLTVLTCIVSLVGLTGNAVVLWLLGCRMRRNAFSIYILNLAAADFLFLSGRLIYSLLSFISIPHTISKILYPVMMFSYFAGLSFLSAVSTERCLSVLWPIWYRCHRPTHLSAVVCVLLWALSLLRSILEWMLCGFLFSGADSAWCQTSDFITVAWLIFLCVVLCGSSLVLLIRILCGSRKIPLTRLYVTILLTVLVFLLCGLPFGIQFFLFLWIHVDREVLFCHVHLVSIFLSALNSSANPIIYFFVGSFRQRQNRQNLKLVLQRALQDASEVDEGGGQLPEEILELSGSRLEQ
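Test system: HEK293 cells stably expressing human MrgX1 receptor; Input: fifteen thousand cells per well; Dosing: compound delivered in addition one of three; Schedule: overnight seeding, then 1 h dark dye loading; Technique: Fluo-4 NW calcium fluorescence; Measure: B-scored fluorescence response ratio; Controls: positive and negative controls per plate.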
RGS4 block – inhibitors of human RGS4. P49798. HEK293 M3R/RGS4 inducible, Fluo-4 calcium flux; stronger effect = higher value; triggered by carbachol at its EC20. B-score at 10 µM. actives 0.45% (n = 310,000). AID 463165;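 active = B-score, a plate-corrected calcium signal, over three deviations above library mean, with baseline fluorescence within five deviations of library mean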;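 also: RGS4 expression induced by doxycycline in cells with stable M3 receptor; B-score is computed from the integrated fluorescence ratio over baseline after carbachol; higher B-score means a larger calcium signal and so more RGS4 inhibition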
Target sequence (P49798 whole entry, looked up): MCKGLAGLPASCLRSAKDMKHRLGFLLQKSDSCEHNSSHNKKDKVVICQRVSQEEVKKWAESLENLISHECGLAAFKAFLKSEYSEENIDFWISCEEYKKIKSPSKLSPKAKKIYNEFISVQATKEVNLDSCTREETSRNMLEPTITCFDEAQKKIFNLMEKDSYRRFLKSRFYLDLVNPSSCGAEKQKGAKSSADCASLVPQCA
MrgX1 allo act – human MrgX1 positive allosteric modulation, primary screen. Q96LB2. MrgX1-HEK293, Fluo-4 calcium flux, FDSS; stronger effect = higher value. B-score at 10 µM. actives 0.63% (n = 310,000);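 active = plate-corrected calcium response at least 3 library SD above typical, normal starting fluorescence, not activating the receptor alone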;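 also: compound read alongside a low EC10 to EC30 dose of BAM8-22 agonist; peak minus trough fluorescence over baseline measured at the second addition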
MrgX1 antag – human MrgX1 receptor antagonism, primary screen; MRGX1-HEK293 calcium flux, Fluo-4, BAM8-22 antagonism; stronger effect = lower value; B-score at 10 µM; actives 1.3% (n = 310,000);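 active = calcium-response B-score plate-corrected more than 3 library SD below zero, starting fluorescence within 5 deviations, no agonist response on first addition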;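 also: peak minus trough fluorescence over baseline after final BAM8-22 challenge near maximal dose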
RGS4 pot – potentiators or activators of RGS4; actives 0.92% (n = 310,000); AID 463111; HEK293 M3R/inducible RGS4, carbachol calcium flux Fluo4; stronger effect = lower value; B-score at 10 µM;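 active = B-score of the integrated calcium signal more than 4 SD below the library mean, with starting fluorescence not abnormally high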;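 also: negative B-score means reduced calcium response which marks RGS4 activation or potentiation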
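System – HEK293 FlpIn-TREx cells, stable M3R, doxycycline-inducible RGS4 · Reagent – ECmax carbachol challenge · Times – compound preincubation 20 min at room temperature before agonist · Technique – Fluo4 fluorescence kinetic imaging of calcium · Measure – B score of integrated Fluo4 ratio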
Of the large screens only hits and unclear results are named; the others gave an inactive call.

COC(=O)c1ccc(COc2cc(C)ccc2C)o1	none
O=C(NCCS(=O)(=O)N1CCN(c2ccccc2F)CC1)c1cc(=O)c2ccccc2o1	none
Cc1ccc(-c2nc3cc(Br)cnc3nc2-c2ccc(C)cc2)cc1	none
CCC1=NN2C(=N)/C(=C\c3cccn3-c3ccc(Cl)cc3)C(=O)N=C2S1	MrgX1 allo act 8.09
N/C(Cn1cncn1)=N\NC(=O)c1ccc(Cl)cc1Cl	MrgX1 antag -4.5
CC1CCN(C2CCN(S(=O)(=O)c3ccc(F)cc3)CC2)CC1	none
Cc1oc2c(c(=O)c1C)C(=O)CC(c1ccccc1)C2 (configuration not stated)	none
O=C(/C=C/c1ccc(N2CCC(c3ccccc3)=N2)cc1)c1ccccc1	RGS4 pot -7.9
CC12CCC(C/C1=N/NC(=O)Nc1ccccc1)C2(C)C (configuration not stated)	MrgX1 allo act 12.7
COC(=O)C1=C(C)N(C)C(C)=C(C(=O)OC)C1c1ccncc1	none
N#Cc1c(C(F)(F)F)cc(-c2ccco2)nc1SCc1ccncc1	MrgX1 antag -5.1
CN(C)C1=NC[C@H](Cc2ccccc2)N1CC1CCC(C(C)(C)C)CC1 (some centres not stated)	MrgX1 antag -6.23
C(=C1/CCCC2=C1Nc1ncnn1C2c1ccccc1)/c1ccccc1 (configuration not stated)	MrgX1 allo act 7.3, MrgX1 antag -5
Cc1nc(/C(=N/O)C(N)=O)cs1	none
Cc1cc(C)c2c(=O)n(CC(=O)NCCCN3CCN(c4ccccc4F)CC3)sc2n1	RGS4 pot -9.63
CCc1nc2ccccc2nc1N1CCN(S(=O)(=O)c2ccccc2)CC1	none
CC1(C)Cc2c(sc3[nH]c(=O)n(CC(=O)NCC4CCCO4)c(=O)c23)CO1 (configuration not stated)	none
O=C(CN1C(=O)S/C(=C\c2cc(Cl)c(O)c(Cl)c2)C1=O)Nc1ccccc1	MrgX1 ag 27
Cc1ccc(S(=O)(=O)N2CCN(C(=O)Cc3ccc4c(c3)OCCO4)CC2)cc1C	none
CC(=O)Nc1ccc(S(=O)(=O)N2CCC(c3nc4ccc(C)cc4[nH]3)CC2)cc1	none
CCOc1cccc2sc(N(CCCN(C)C)C(=O)c3ccc(S(=O)(=O)N(CC)Cc4ccccc4)cc3)nc12	RGS4 pot -7.7
O=C1COc2ccc(C(=O)/C=C/c3ccccc3)cc2N1	MrgX1 ag 33
CN(Cc1ccccc1)S(=O)(=O)c1ccc(S(=O)(=O)N(Cc2ccc(F)cc2)C2CCCC2)cc1	MrgX1 antag -4.56
COc1ccc(NC(=O)Nc2c[nH]c(=O)[nH]c2=O)cc1	none
COCC(=O)N(Cc1cc2ccc(C)cc2[nH]c1=O)c1ccc(C)cc1C	none
CCOC(=O)C1CCCNC1=O (configuration not stated)	none
COC(=O)C1=C(C)OC(N)=C(C#N)C1c1cc2cccc(C)c2nc1Cl (configuration not stated)	none
CN(C)CCCOc1cccc(Oc2ccccc2)c1	RGS4 pot -7.53
CCOC(=O)c1ccc(NC(=O)c2ccccc2[N+](=O)[O-])cc1	none
CCOC(=O)c1cnc(-n2nc(C)cc2C)nc1Nc1ccc(OC)cc1	none
Cc1nc(C)c(-c2nnc(-c3ccc(C(C)(C)C)cc3)o2)cc1C(=O)NN	MrgX1 antag -6.01
CCN(CC)S(=O)(=O)c1cccc(NC(=O)COc2ncnc3sccc23)c1	none
Cc1cc2oc(=O)cc(CN3CCc4ccccc43)c2cc1Cl	MrgX1 ag 54
O=C(c1ccc(C(=O)N2CCCc3ccccc32)s1)N1CCCc2ccccc21	none
N#Cc1c(-c2ccccc2)cc(-c2ccccc2)[nH]c1=O	none
Cc1cc(F)ccc1Oc1cc(NN2CCCCC2)c([N+](=O)[O-])cc1[N+](=O)[O-]	none
COc1cccc(-c2nc(COc3ccc(Cl)cc3Cl)no2)c1	none
CCOc1cc(/C=C2/C(=N)N3C(=NC2=O)SN=C3S(C)(=O)=O)ccc1OC(=O)c1ccco1	MrgX1 allo act 13
C[N+]1=C(/C=C/Nc2ccccc2Cl)C(C)(C)c2ccccc21	none
O=C1c2ccccc2NC(c2ccc(Cl)cc2Cl)N1O (configuration not stated)	none
CCC1=NN(C(=O)c2ccc(Cl)cc2)C(O)(c2ccc(C)cc2)C1 (configuration not stated)	MrgX1 allo act 7.27
CCCCCC(=O)Nc1cccc(C2=NOC3(C2)C[C@@H](C(N)=O)N(C(=O)c2cc([N+](=O)[O-])cc([N+](=O)[O-])c2)C3)c1 (some centres not stated)	MrgX1 antag -6.1
CCCCN(CC)S(=O)(=O)c1ccc(C(=O)N(CCCN(C)C)c2nc3cc(C)cc(C)c3s2)cc1	RGS4 pot -8.1
Cc1ccc(C2C(C#N)=C(N)Oc3n[nH]c(-c4ccccc4)c32)o1 (configuration not stated)	MrgX1 ag 50.2
CCOc1cc(N2CCOCC2)c(OCC)cc1NC(=O)CN1C(=O)NC(C)(C2CC2)C1=O (configuration not stated)	MrgX1 antag -4.75
Cc1ccccc1OCCNc1cc(N2CCNCC2)ccc1[N+](=O)[O-]	MrgX1 ag 26.9, RGS4 block 5.08
CCOC(=O)c1ccc(Nc2ncccc2[N+](=O)[O-])cc1	MrgX1 antag -5.8
CCCCN(C)S(=O)(=O)c1ccc(C(=O)Nc2nnc(-c3cccs3)o2)cc1	MrgX1 ag 31
C1=CN2CCC1C(c1ccccc1)C2 (configuration not stated)	RGS4 pot -7.34
COc1cc(OC)cc(C(=O)OCc2ccc([N+](=O)[O-])cc2)c1	none
Cc1ccccc1OC(C)C(=O)Nc1cccnc1 (configuration not stated)	none
COc1cccc(CN(C)C(=O)c2cc(-c3ccc(F)cc3)nc3ccccc23)c1	MrgX1 antag -15.2, RGS4 pot -8.12
CC12CCC(C/C1=N/NC(=O)COc1ccccc1Cl)C2(C)C (configuration not stated)	none
Cc1cc(NS(=O)(=O)c2ccc(NC(=S)NC(=O)c3cccc(S(=O)(=O)N(C)C)c3)cc2)no1	MrgX1 allo act 14
COc1ccc2oc(=O)c(C(=O)C[n+]3cccc(C)c3)cc2c1	RGS4 pot -10
Cc1cc(N/N=C\c2ccccc2)nc(-c2ccccc2O)n1	RGS4 pot -7.62
COc1cc(NC(=O)NCC2CCN(Cc3ccccc3C)CC2)cc(OC)c1OC	RGS4 pot -6.96
O=C(c1cccnc1)N1CCCC(Nc2ccc(F)cc2)C1 (configuration not stated)	none
Cc1cc(NS(=O)(=O)c2ccc(Nc3nc(-c4sc(NC(=O)c5ccccc5)nc4C)cs3)cc2)no1	RGS4 pot -11
O=C(CCN1C(=O)/C(=C/c2ccc(F)cc2)SC1=S)N[C@@H](CO)Cc1ccccc1	none
COc1cc(/C=C2\C(=N)N3N=C(C(C)C)SC3=NC2=O)ccc1OCCOc1ccc(NC(C)=O)cc1	MrgX1 allo act 13.8
